This passage reports cytotoxicity results from ChEMBL document CHEMBL4513216, “Probing the Open Global Health Chemical Diversity Library for Multistage-Active Starting Points for Next-Generation Antimalarials” (ACS Infect Dis, 2020).

This series can be described thus: Toxicity liver stage against HepG2, at 10uM. The class given is cell-based. The arrangement: test concentration 10 uM, cell line HepG2-A16-CD81EGFP. To be noted: human, HepG2-A16-CD81EGFP cells; read-out: INHIBITION
Summed up:
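Uninfected HepG2-A16-CD81EGFP cells, 3 × 10^3 per well, 1536-well, plated on prespotted compound at 10 μM final, parasite-free screening media added to match infected plates; puromycin 10 μM positive, DMSO 0.5% negative; run in parallel with 48 h PbLuc assay at 37 °C, 5% CO2; viability by CellTiter-Glo luminescence, normalized to controls.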
In the case of `CN(C)C1CCN(C(=O)c2cccc(S(=O)(=O)NCC3(C)COC3)c2)C1` (stereo unspecified), the cytotoxicity at 10 µM is -9.22%.

In the case of `CCn1cnc(NC(=O)N2CCC(c3ccc(F)cc3)C2)n1` (stereo unspecified), the cytotoxicity at 10 µM was 4.17%.

As for `O=C(c1ccccn1)N1CCOC2(COCCN(Cc3cc[nH]n3)C2)C1` (stereo unspecified), the cytotoxicity at 10 µM was found to be 0.0227%.

For the molecule `CCOc1ccc(C#N)cc1NCC(=O)OC`, the cytotoxicity at 10 µM is -19.2%.

As to `CC(C)S(=O)(=O)N1C[C@@H](c2ccccc2)[C@H]2[C@H]1CCCCCN2C`, the cytotoxicity at 10 µM is 0.247%.

On to `Cn1c(NCC(=O)N2CCCCC2)c(C#N)c(=O)n(C)c1=O`, for which the cytotoxicity at 10 µM is 5.83%.

For the molecule `CN(C)C(=O)CN1CCc2ncnc(N(C)C)c2CC1`, the cytotoxicity at 10 µM was -93.2%.

Turning to `O=C1C(NS(=O)(=O)c2ccc(F)c(F)c2)CCN1Cc1ccccc1` (stereo unspecified), the cytotoxicity at 10 µM is -2.81%.

With `CN(C)c1cccc(C2CCCN2CCCN2CCOC2=O)c1` (stereo unspecified), the cytotoxicity at 10 µM is -10.2%.

Take `CCOc1ccnc(N2CCN(C(=O)CCc3ccsc3)CC2)n1`: the cytotoxicity at 10 µM was 8.15%.

On to `COCC(=O)N1CCc2nc(NC(C)C)nc(NC(C)C)c2CC1`, for which the cytotoxicity at 10 µM is -104%.

Consider `CC(=O)N1CCC(CCc2ccnc(Nc3ccccn3)c2)CC1`, for which the cytotoxicity at 10 µM is 5.57%.

`CN(Cc1ccccc1)C(=O)CN1CCCCC1Cn1cncn1` (stereo unspecified): the cytotoxicity at 10 µM came out at 10.4%.

On to `O=C(CCCc1ccccn1)N1CCCC1c1noc(C2CC2)n1` (stereo unspecified), for which the cytotoxicity at 10 µM was -4.47%.

As to `CN1CCN(CCOc2ccc(NC(=O)c3ccc[nH]3)cc2)CC1`, the cytotoxicity at 10 µM is -3.26%.

As to `COCCC(=O)N1CC[C@@H](N(C)C)[C@@H]1Cc1ccccc1`, the cytotoxicity at 10 µM is -5.05%.

With `CN1CCN(S(=O)(=O)c2cccc(F)c2)c2ccccc21`, the cytotoxicity at 10 µM stood at 38.5%.

On to `O=C(c1sccc1C1CC1)N1CCN(c2nccs2)CC1`, for which the cytotoxicity at 10 µM worked out at 1.41%.

Turning to `c1ccc2oc(CCCN3CCCCC3Cn3cncn3)nc2c1` (stereo unspecified), the cytotoxicity at 10 µM was -10.2%.

As to `CN(C)CCC1CCCCN1Cc1cnc(-c2ccccn2)nc1` (stereo unspecified), the cytotoxicity at 10 µM is 3.74%.

With `Cc1nc(O)c2nnn(C[C@H]3CCCN3C(=O)c3cccc(F)c3)c2n1`, the cytotoxicity at 10 µM was -0.00161%.

Turning to `Cc1nsc(C(=O)NCCc2ccc(Cl)cc2)n1`, the cytotoxicity at 10 µM came to 2.09%.

For `COCC1Cn2nnc(-c3cnn(C)c3)c2CN1Cc1ccoc1` (stereo unspecified), the cytotoxicity at 10 µM was found to be 6.44%.

`Cc1cc(CC2COc3ccccc3C2)cnc1N` (stereo unspecified): the cytotoxicity at 10 µM came to 0.873%.

As for `COC(=O)c1ccc(N2CCN(CCS(C)(=O)=O)C(C)C2)cc1` (stereo unspecified), the cytotoxicity at 10 µM was -5.57%.

On to `CCc1nccn1CCCNC(=O)c1cnn(-c2ccccc2OC)c1`, for which the cytotoxicity at 10 µM is -17.1%.

As to `O=C(Cc1ccccc1)N1CCC2(CC1)CC(Nc1cnccn1)CO2` (stereo unspecified), the cytotoxicity at 10 µM amounted to 5.1%.

Turning to `Cc1ccc(F)cc1-n1c(COC(C)C)n[nH]c1=O`, the cytotoxicity at 10 µM was 4.72%.

Regarding `NC(=O)C(NC(=O)c1ccc(NC2CC2)nc1)c1ccccc1` (stereo unspecified), the cytotoxicity at 10 µM turned out to be 10.8%.

Turning to `O=C(c1ccccc1)N1CC[C@H]2C[C@H](c3nccs3)O[C@@H]2C1`, the cytotoxicity at 10 µM was determined as 8.39%.

With `Cc1nc(N(C)C2CCCCC2)ncc1C(C)NC(=O)c1cscn1` (stereo unspecified), the cytotoxicity at 10 µM was -134%.

In the case of `CCCC(=O)N1CCC2(CC1)CC(NC(C)=O)c1ccccc1O2` (stereo unspecified), the cytotoxicity at 10 µM came out at 5.08%.

With `c1cncc(-c2noc(CN3CCn4c(nnc4C4CC4)C3)n2)c1`, the cytotoxicity at 10 µM is -8.69%.

As to `CC(=O)NC1(C(=O)N2CCC(Nc3cccnn3)CC2)CCCCC1`, the cytotoxicity at 10 µM was -5.26%.

With `O=C(CN1CCCC1CC(=O)c1ccccc1)NCc1ccccn1` (stereo unspecified), the cytotoxicity at 10 µM was found to be 1.39%.

For `Cn1cnnc1C1CCN(C(=O)c2cc(-c3ccccc3)on2)CC1`, the cytotoxicity at 10 µM is 3.77%.

With `CC(C)c1cc(NC(=O)CN2CCCC2c2noc(C(C)C)n2)on1` (stereo unspecified), the cytotoxicity at 10 µM was -3.84%.

In the case of `CC(C)NC(=O)C1CN(C(=O)c2cccs2)CC12CCOCC2` (stereo unspecified), the cytotoxicity at 10 µM is -3.59%.

Take `N#CCCn1cnc2c(Br)cccc2c1=O`: the cytotoxicity at 10 µM is 4.65%.

In the case of `Cc1cnc2c(c1NCc1cccnc1)c(=O)n(C)c(=O)n2C`, the cytotoxicity at 10 µM was -2.02%.

In the case of `CCCc1ccc(CN2CCC3(CCC(=O)N(CCO)C3)CC2)o1`, the cytotoxicity at 10 µM was -6.29%.

Turning to `Cc1noc(C)c1CN(C)C(=O)C1CCCCN1S(C)(=O)=O` (stereo unspecified), the cytotoxicity at 10 µM turned out to be 5.04%.

Regarding `CN(C)Cc1ccnc(C2CN(Cc3c(F)cccc3F)CCO2)n1` (stereo unspecified), the cytotoxicity at 10 µM was -3.14%.

For `CC(C)(O)CCc1cccc(C(=O)N2CCC3(CCO3)CC2)c1`, the cytotoxicity at 10 µM is -0.864%.

With `O=C(c1ccccn1)N1CCN(c2cnnc(N3CCCC3)c2)CC1`, the cytotoxicity at 10 µM was 4.74%.

As for `O=C(NCC1CC1)Nc1cccc(N2CCN(CC3CC3)CC2)c1`, the cytotoxicity at 10 µM was -13.3%.

For `COc1ccc(OC)c(-n2cnnc2CN)c1`, the cytotoxicity at 10 µM is -4.4%.

With `COc1ccccc1[C@@H]1CN(CC2CCC2)C[C@H]1C(=O)O`, the cytotoxicity at 10 µM was -1.02%.

Take `COC1CCN(C(=O)Cn2cccc(C(F)(F)F)c2=O)C1` (stereo unspecified): the cytotoxicity at 10 µM was 2.23%.

In the case of `CC(C)N1CCc2onc(Cn3cccc3)c2C1`, the cytotoxicity at 10 µM worked out at 7.55%.

For `CC(C1CCN(Cc2c(Cl)cncc2Cl)CC1)N1CCOCC1` (stereo unspecified), the cytotoxicity at 10 µM is -8.68%.

`Cc1nccc(N[C@H]2CN(CCC(=O)NC3CCCC3)C[C@@H]2C2CC2)n1`: the cytotoxicity at 10 µM is -4.57%.

In the case of `COCc1nc2nc(O)c3c(n2n1)NC(=O)CC3c1ccccc1Cl` (stereo unspecified), the cytotoxicity at 10 µM is -20.8%.

With `CCN(CC)c1nc(Nc2cccc(C(=O)O)c2)nc2ccccc12`, the cytotoxicity at 10 µM was 12%.

Take `CC[C@H](C)[C@H](NC(=O)Cn1ccc2ccc(F)cc21)C(=O)OC`: the cytotoxicity at 10 µM came to 4.12%.

Take `Cc1ccc2c(c1)Oc1ncccc1C(=O)N2`: the cytotoxicity at 10 µM stood at 5.15%.

For `CN1CCC(n2nc(Cc3cccc(Cl)c3)nc2Cn2cnnn2)CC1`, the cytotoxicity at 10 µM was -12.4%.

As for `O=C(COC1CCCC1)NCCc1noc(-c2ccccn2)n1`, the cytotoxicity at 10 µM came out at 3.41%.

Take `O=C(NCc1nnc2n1CCC2)N(Cc1ccc(F)cc1)C1CC1`: the cytotoxicity at 10 µM was -5.31%.

As to `CCN(Cc1ccoc1)C(=O)c1cc(C)c(C)c(S(N)(=O)=O)c1`, the cytotoxicity at 10 µM is -1.69%.

Take `O=C(N[C@@H]1CCN(Cc2cccc3nonc23)C[C@H]1O)c1cccnc1`: the cytotoxicity at 10 µM was -2.3%.

As for `Fc1cnc(N2CCn3cc(CNc4ccccn4)nc3C2)nc1`, the cytotoxicity at 10 µM is -0.665%.

For the molecule `Cn1cccc1C(=O)N1C[C@@H]2CCCO[C@@H]2[C@H](N2CCOCC2)C1`, the cytotoxicity at 10 µM was -1.19%.

Regarding `CC(C)(C)C(=O)N1CCC(c2cnc(-c3cn[nH]c3)cn2)CC1`, the cytotoxicity at 10 µM was 1.16%.

As to `CCN1CC2(CC1=O)CN(C(C)=O)CCN(S(C)(=O)=O)C2` (stereo unspecified), the cytotoxicity at 10 µM worked out at 0.38%.

In the case of `O=C(Nc1cccc2c1CCCC2)C1CCCN1c1nccs1` (stereo unspecified), the cytotoxicity at 10 µM is -4.15%.

On to `Cn1ccnc1C(=O)N1CCC2(CC1)CC(Oc1cccnc1)CO2` (stereo unspecified), for which the cytotoxicity at 10 µM was 3.04%.

As to `CC(C)CC(=O)NCC1CCC(C(c2ccccn2)N(C)C)CC1` (stereo unspecified), the cytotoxicity at 10 µM was 12.2%.

As for `Cc1cn[nH]c1C1COCCN1C(=O)c1ccc2c(c1)CCCC2` (stereo unspecified), the cytotoxicity at 10 µM is -0.21%.

Take `Cc1cnccc1-c1cnn(CCNC(=O)c2ccccn2)c1C1CC1`: the cytotoxicity at 10 µM is 56.3%.

In the case of `COc1c(F)cc(F)cc1-c1nc2c([nH]1)CCNC2`, the cytotoxicity at 10 µM was determined as 3.94%.

In the case of `Cc1ccccc1OC1CCN(CC(=O)Nc2ccn(C)n2)CC1`, the cytotoxicity at 10 µM was -3.34%.

Turning to `COC(=O)c1ccc(Cn2nc(C)cc2C)cc1`, the cytotoxicity at 10 µM came out at 10.8%.

Consider `CCCN1CCN(C(=O)c2cccc3cccnc23)[C@H]2CS(=O)(=O)C[C@H]21`, for which the cytotoxicity at 10 µM turned out to be 4.36%.

As to `Cc1nnc(-c2cccc(N3CCC(NC(C)CC(C)C)CC3)c2)s1` (stereo unspecified), the cytotoxicity at 10 µM was determined as 0.363%.

In the case of `Cc1cc(N2CCCC(O)CC2)n2nc(C)c(C)c2n1` (stereo unspecified), the cytotoxicity at 10 µM turned out to be 7.46%.

For the molecule `CCn1cc(S(=O)(=O)NC2CCCC2)cn1`, the cytotoxicity at 10 µM was -7.31%.

`Cc1nc(N2CCOCC2)ncc1-c1cc(O)nc(N2CCCCC2)n1`: the cytotoxicity at 10 µM was determined as 6.2%.

As for `O=C(NC1COC2(CCN(Cc3cccs3)CC2)C1)c1ccccn1` (stereo unspecified), the cytotoxicity at 10 µM was -2.19%.

Consider `CCC(C)N(Cc1ccc(C)cc1)Cc1c[nH]c(C)n1` (stereo unspecified), for which the cytotoxicity at 10 µM stood at 7.87%.

For the molecule `CN(C)Cc1nc(C(C)(C)NC(=O)c2ccc3ccccc3c2)no1`, the cytotoxicity at 10 µM is -2.22%.

Turning to `CCn1ncc2c1CCCC2NCc1csc(C(C)C)n1` (stereo unspecified), the cytotoxicity at 10 µM was -1.69%.

Consider `CCOC(=O)c1nnc2ccccc2c1N1CCN(CC)CC1`, for which the cytotoxicity at 10 µM is -2.27%.

For `CCCn1ccc2ccc(NC(=O)N(C)CCOC)cc21`, the cytotoxicity at 10 µM is 1.31%.

With `CNC(=O)[C@@H](c1ccccc1F)N1CCC[C@H]1C(=O)NC1CCOCC1`, the cytotoxicity at 10 µM is -3.73%.

As for `Cc1nccn1CC1CCCN1S(=O)(=O)Cc1ccccc1F` (stereo unspecified), the cytotoxicity at 10 µM is -3.33%.

Take `CCOCC1CN(Cc2cc(C)on2)Cc2cn(C)nc21` (stereo unspecified): the cytotoxicity at 10 µM was determined as 13.6%.

For `CC(C(=O)Nc1ccc(N2CCCC2)nc1)n1cccn1` (stereo unspecified), the cytotoxicity at 10 µM was -17.1%.

Take `Cc1ccccc1Cn1nnc2cc3c(cc2c1=O)OCCO3`: the cytotoxicity at 10 µM came out at 1.11%.

For `CCOc1cccc2c1OCC(C(=O)NS(=O)(=O)c1c(C)noc1C)=C2`, the cytotoxicity at 10 µM is -12.1%.

On to `CN1CCCN(C[C@H]2C[C@H](CO)CN(Cc3cccnc3N)C2)CC1`, for which the cytotoxicity at 10 µM was -10.7%.

On to `CC1=C(C(=O)N(C)Cc2noc3c2CCCC3)C(C)NC(=O)N1` (stereo unspecified), for which the cytotoxicity at 10 µM is -0.844%.

On to `Cc1csc(C(=O)N2CCC(O)(CN3CCc4ccccc4C3)C2)c1` (stereo unspecified), for which the cytotoxicity at 10 µM was -1.22%.

Take `O=C(Cc1n[nH]c2ccccc12)N1CCCCC1Cn1cccn1` (stereo unspecified): the cytotoxicity at 10 µM is -14.8%.

With `O=S1(=O)CCC(S(=O)(=O)c2cccc(S(=O)(=O)N3CCCCCC3)c2)C1` (stereo unspecified), the cytotoxicity at 10 µM is -7.39%.

On to `O=C(O)c1nnn(-c2ccc(C(F)(F)F)cc2)c1-c1ccncc1`, for which the cytotoxicity at 10 µM was found to be 7.33%.
